# Assay outcomes (PubChem)
# LANA-H2A inh: blocks KSHV LANA binding to histone H2A/H2B. 320,000 tested, 0.6% active. inhibition, % (test concentration not listed). cell-free LANA-H2A/H2B peptide, fluorescence polarization. Q9QR71; in the data active = inhibition mostly above about 10%, no sharp cut-off; inactive = mostly below about 6.7%
# TRPML3 agonist: agonists of human TRPML3 channel | activation, % at 3 µM | Q8TDD5 | 220,000 tested, 0.29% active | HEK293 TRPML3-YFP, Fluo-8 calcium fluorescence; 100% = the carbachol control signal;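 active = activation above its plate's cutoff, the mean activation of the plate's test wells plus 3 SD, cut at about 12% in these data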;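 also: 0% = DMSO only wells and 100% = carbachol wells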
# Target sequence (Q8TDD5 whole entry, looked up): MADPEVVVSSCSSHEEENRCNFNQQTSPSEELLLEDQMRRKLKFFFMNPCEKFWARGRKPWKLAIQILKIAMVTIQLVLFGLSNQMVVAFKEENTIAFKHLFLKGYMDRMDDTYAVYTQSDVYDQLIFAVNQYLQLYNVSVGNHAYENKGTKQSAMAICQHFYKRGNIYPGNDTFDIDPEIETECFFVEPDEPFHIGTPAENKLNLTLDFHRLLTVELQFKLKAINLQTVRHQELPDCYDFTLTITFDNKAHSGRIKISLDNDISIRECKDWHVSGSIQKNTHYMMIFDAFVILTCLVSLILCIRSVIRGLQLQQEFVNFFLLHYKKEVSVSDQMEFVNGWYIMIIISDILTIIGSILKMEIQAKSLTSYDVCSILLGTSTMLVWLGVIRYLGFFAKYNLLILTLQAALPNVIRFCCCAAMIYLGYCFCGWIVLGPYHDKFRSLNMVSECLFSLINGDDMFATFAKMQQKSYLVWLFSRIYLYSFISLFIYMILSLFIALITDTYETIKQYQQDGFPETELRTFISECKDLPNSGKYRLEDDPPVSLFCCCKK
#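 Test system: HEK293 cells stably carrying human TRPML3-YFP; Doses: single dose, 3 µM final nominal compound, 0.3% DMSO final; Schedule: dye loading 1 h 37 °C then 30 min ambient, 125 s read; Technique: Fluo-8 calcium fluorescence; Benchmarks: high control carbachol 87 µM, low control DMSO.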
# TAAR1 ag: human TAAR1 agonism; CHO RD-HGA16 TAAR1, Fluo-8 calcium fluorescence; vehicle wells 0%, saturating PEA agonist 100%; activation, % at 3 µM; 360,000 tested, 0.99% active; AID 624467;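 active = activation above the mean activation of all test compounds in the run plus 3 SD, cut at about 38% in these data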
#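 Assay system – CHO-derived RD-HGA16 cells with stable Gα16 and human TAAR1 · Compound dosing – one-point dosing at 3 µM (nominal) · Incubation – 17-24 h seeding, 75 min 37 °C dye, 30 min RT · Measured by – kinetic Fluo-8 calcium fluorescence · Control set – DMSO vehicle as 0%, PEA at EC100 as 100% · Repeats – single well for each compound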
# TAAR1 antagonist: antagonists of human TAAR1; Q96RJ0; AID 624466; CHO RD-HGA16 TAAR1, Fluo-8 calcium fluorescence, antagonist; inhibition, % at 3 µM; 360,000 tested, 1.5% active;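 active = inhibition above a per-plate cutoff, the mean inhibition of test compounds on that plate plus 3 SD, cut at about 49% in these data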;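 also: 0% = DMSO plus EC80 beta-PEA response and 100% = DMSO alone without agonist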
#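 Test system – hTAAR1-expressing CHO RD-HGA16 cells, Gα16-coupled · Reagent – β-PEA at EC80 concentration, post-compound challenge · Compound dosing – 3 µM, single point · Timing – 140 s kinetic read after compound, 140 s after agonist · Detection – Fluo-8 intracellular calcium dye fluorescence, real-time kinetic reads · Control set – DMSO and EC80 PEA controls · Repeats – n of 1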
# TRPN1 ag: zebrafish TRPN1 (NompC) channel agonism | activation, % at 3 µM | HEK293 zebrafish TRPN1-YFP, Fluo-8 calcium fluorescence; 100% = response to 87 µM carbachol | AID 1424 | 220,000 tested, 0.18% active;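 active = activation above its plate's cutoff, the mean activation of test wells on that plate plus 3 SD, cut at about 19% in these data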;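 also: 0% = DMSO alone and 100% = 87 µM carbachol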
#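 Material: zebrafish TRPN1-YFP in HEK293 cells. Doses: one dose of 3 µM, 0.3% DMSO. Incubation: dye 1 h 37 °C plus 30 min RT. Measured by: intracellular calcium fluorescence with Fluo-8.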
# GPR7 antagonist: human neuropeptides B/W receptor 1 antagonism. 290,000 tested, 1.1% active. P48145. GPR7-expressing cells, fluorescence antagonist assay. inhibition, % at 4.4 µM; in the data active = inhibition above about 16%, passing the limit was not always enough;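 also: cells stimulated with the agonist NPW; 0% = agonist with vehicle and 100% = vehicle without agonist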
# TAAR1 ag conf: human TAAR1 agonism, confirmed | shares compounds with TAAR1 ag | activation, % at 3 µM | CHO RD-HGA16 TAAR1, Fluo-8 calcium fluorescence; scaled: DMSO 0%, maximal phenethylamine 100% | 2,400 tested, 82% active;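 active = activation above a cutoff set at the run's mean compound activation plus 3 SD, cut at about 39% in these data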
# Ga16 nonsel ag: counter-screen for TAAR1 agonists: nonselective agonists in parental cells | 2,400 tested, 50% active | CHO-Ga16 parental, Fluo-8 calcium fluorescence; normalized to maximal ATP response, DMSO zero | shares compounds with TAAR1 ag | activation, % at 3 µM;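 active = activation above the run cutoff, the mean activation over all tested wells plus 3 SD, cut at about 12% in these data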;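 also: 0% = DMSO wells and 100% = maximal ATP response on the peak over basal ratio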
# TAAR1 desens: human TAAR1 agonist that also desensitizes the receptor; shares compounds with TAAR1 ag; 2,400 tested, 46% active; inhibition, % at 3 µM; AID 651951; CHO RD-HGA16 hTAAR1, Fluo-8 calcium, beta-PEA response inhibition;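 active = inhibition above the run cutoff, the mean inhibition of all test compounds plus 3 SD, cut at about 49% in these data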;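 also: beta-PEA stimulus applied at its EC80; loss of beta-PEA calcium signal after compound pretreatment read as receptor desensitization; 0% = DMSO with beta-PEA at EC80 and 100% = DMSO alone without agonist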
# Ga16 nonsel ant: counter-screen for TAAR1 agonists: nonselective Ga16 antagonists; shares compounds with TAAR1 ag; CHO-Ga16 ATP-induced calcium, Fluo-8 fluorescence; inhibition, % at 3 µM; 2,400 tested, 39% active; AID 651952;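 active = inhibition above the plate's mean compound inhibition plus 3 SD, computed per plate, cut at about 22% in these data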;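 also: 0% = EC80 ATP with DMSO and 100% = DMSO wells without ATP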
# * marks the source's active call; other numbers are inactive results; · = not tested or not shown. Rows were chosen to be rich in hits. Some 3.4% of all compounds tested hit in one or more screens of this group.
SMILES,LANA-H2A inh,TRPML3 agonist,TAAR1 ag,TAAR1 antagonist,TRPN1 ag,GPR7 antagonist,TAAR1 ag conf,Ga16 nonsel ag,TAAR1 desens,Ga16 nonsel ant
COc1cc(COc2ccc(-c3nnco3)cc2)ccc1OC(F)F,1,·,48*,20,·,-7,2,2,-1,6
COc1cccc(CNC(=O)[C@H]2CCCN2C(=O)[C@H]2CCCN2C(=O)c2cccc(OC)c2)c1,·,·,1,5,·,·,·,·,·,·
COc1ccc(S(=O)(=O)n2cccc2)cc1,3,·,12,-4,·,·,·,·,·,·
NS(=O)(=O)c1ccc(CCNC(=O)C2CCC(CNS(=O)(=O)c3ccc(Br)s3)CC2)cc1 (centres undefined),1,0,53*,72*,-1,6,41*,1,59*,7
Cc1cc(C(=O)CSc2nnnn2-c2ccccc2)c(C)n1CCc1ccccc1,2,1,58*,-3,0,0,99*,0,83*,11
COc1ccc(-c2cc(C(=O)N3CCCCCC3)c3ccccc3n2)cc1OC,·,·,10,24,·,·,·,·,·,·
Cc1ccc(O)c(C(=O)CC(=O)c2ccc(Cl)cc2)c1,1,·,54*,20,·,0,43*,23*,51*,37*
O=C(CCS(=O)(=O)c1ccc2c(c1)NC(=O)CS2)NCCc1ccccc1,0,·,68*,26,·,1,68*,0,35,11
Cc1coc2c(C)c3oc(=O)c(CCC(=O)N4C[C@H]5C[C@@H](C4)c4cccc(=O)n4C5)c(C)c3cc12,-6,·,0,8,·,-10,·,·,·,·
COc1ccc(CCn2cnn3c(=O)c4ccccc4nc3c2=O)cc1OC,·,·,3,1,·,·,·,·,·,·
O=C(CSc1nc(=O)n2cc(Cl)ccc2n1)NCCc1ccccc1,1,·,50*,8,·,·,68*,7,12,8
O=C(N[C@@H](Cc1cccnc1)C(=O)N1CCC[C@H]1C(=O)NCCc1ccccc1Cl)c1ccccc1,·,·,55*,77*,·,·,92*,7,90*,2
Cc1cccn2c(CNCCc3ccccn3)c(C(=O)N3CCOCC3)nc12,29*,·,49*,9,·,-8,68*,5,41,18
Cc1ccc(S(=O)(=O)n2nc(OC(=O)c3ccccc3F)cc2N)cc1,-1,·,65*,17,·,1,73*,46*,30,11
O=C(CN(C1CCCCC1)C1CCCCC1)N1CCc2ccccc2C1,-8,0,96*,99*,-1,-3,106*,21*,105*,29*
Cc1cccc(/C=C\c2nc3ccccc3c(=O)[nH]2)c1,-6,1,2,4,2,9,·,·,·,·
Cc1ccccc1CCNC(=O)c1ccc(Cl)c(S(=O)(=O)N2CC(C)OC(C)C2)c1 (centres undefined),1,·,59*,5,·,·,22,10,20,27*
COCCCNCCCCOc1ccc(OCc2ccccc2)cc1,-3,3,30,16,1,15,·,·,·,·
Cc1cc(O)cc(=O)n1-c1cccc(C(F)(F)F)c1,·,·,7,-24,·,·,·,·,·,·
O=C(Cc1ccc(-c2ccccc2)cc1)NC1CCCC1,4,1,59*,-4,3,-2,14,7,2,13
CC(C)c1cccc(-c2csc(C(C)(O)c3cccc(F)c3)n2)c1 (centres undefined),·,·,-1,20,·,·,·,·,·,·
CCOC(=O)c1c(C)nc2sc(C(=O)Nc3ccc(OC)cc3)c(N)c2c1-c1ccc(OC)cc1,0,1,14,19,-1,-6,·,·,·,·
N#Cc1cccc(C2CC(OCCF)=CC(=O)O2)c1 (centres undefined),·,·,3,-3,·,·,·,·,·,·
COC(=O)[C@]12C[C@H](CC(=O)NCc3cccc4ccccc34)C(=O)N(CCc3ccc(OC)c(OC)c3)C1=C[C@H](C(C)(C)C)O[C@@H]2C,·,·,3,-14,·,·,·,·,·,·
O=C(COC(=O)c1cc2ccccc2cc1O)Nc1cccnc1Cl,-3,0,48*,31,0,-6,21,11,28,18
SMILES,LANA-H2A inh,TRPML3 agonist,TAAR1 ag,TAAR1 antagonist,TRPN1 ag,GPR7 antagonist,TAAR1 ag conf,Ga16 nonsel ag,TAAR1 desens,Ga16 nonsel ant
COC(=O)C1=C(C)N(Cc2cccc(C(F)(F)F)c2)C(=NCC2CC2)NC1c1ccc(F)cc1 (centres undefined),·,·,96*,101*,·,·,101*,72*,94*,81*
Cc1cc(C(=O)CCC(=O)N(C)CC2COc3ccccc3O2)c(C)s1 (centres undefined),·,·,2,-14,·,·,·,·,·,·
CC1CCN(S(=O)(=O)c2ccc([N+](=O)[O-])cc2)CC1,5,·,0,-12,·,-6,·,·,·,·
COc1ccc(CN2C[C@H](COCc3ccccc3)Oc3cccc(Oc4ccc(C(C)C)cc4)c3S2(=O)=O)cc1,·,·,3,32,·,·,·,·,·,·
O=C(Nc1nnc(-c2ccccc2)o1)c1ccc(Cl)cc1,5,0,76*,25,1,-15,19,16*,8,15
O=C(N[C@@H](Cc1cccnc1)C(=O)N1CCC[C@H]1C(=O)NCCc1ccccc1Cl)c1ccc(Cl)c(Cl)c1,·,·,71*,91*,·,·,84*,5,103*,21
CCc1cc2c(=O)c(-c3cnn(-c4ccccc4)c3)c(C)oc2c(CN2CCCCC2)c1O,1,0,0,-9,-1,-21,·,·,·,·
O=C1CSC(c2cccc([N+](=O)[O-])c2)N1CCc1ccccc1 (centres undefined),1,·,0,-2,·,-1,·,·,·,·
Cc1cc(C)c(O)c(NC(=S)NC(=O)Cc2ccccc2)c1,-1,·,95*,72*,·,19,85*,48*,54*,37*
O=C(NCCc1ccccc1)C(=O)NCC1OCCCN1S(=O)(=O)c1cccs1 (centres undefined),0,·,68*,41,·,-17,97*,16*,74*,11
COc1cc(/C=C2\SC(=S)N(CCC(=O)Nc3ccccn3)C2=O)cc(OC)c1OC,3,·,13,44,·,-16,·,·,·,·
COc1ccc(-c2cc(C(=O)NCc3ccco3)c3ccccc3n2)cc1OC,-2,·,9,39,·,·,·,·,·,·
